We go through 16 compounds from ChEMBL document CHEMBL1125672, “2-acetylpyridine thiosemicarbazones. 13. Derivatives with antifilarial activity” (1991).

The test system of test [1] is Brugia pahangi. The test is described as follows: anti-filarial Activity was measured against Brugia pahangi in jirds at 100 mg/kg/day(5 days) dose. In kind it is functional. Put shortly: (§1)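 Jirds with established B. pahangi or A. viteae infections were given drug once daily for 5 days by subcutaneous injection, at the maximum tolerated dose and, where supply allowed, graded lower doses. Tolerance was first checked in noninfected jirds with a single 200 mg/kg oral or subcutaneous dose, watching 72 h for excessive weight loss or death. Macrofilarial suppression was the read-out.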

For test [2], the system named is Brugia pahangi. The test is described as follows: anti-filarial Activity was measured against Brugia pahangi in jirds at 12.5 mg/kg/day(5 days) dose. It is filed as functional. In outline: as §1
The test system of test [3] is Acanthocheilonema viteae. In words: anti-filarial Activity was measured against Acanthocheilonema viteae in jirds at 12.5 mg/kg/day(5 days) dose. In kind it is functional. Put shortly: as §1
Test [4] relates to Acanthocheilonema viteae. The test is described as follows: anti-filarial Activity was measured against Acanthocheilonema viteae in jirds at 100 mg/kg/day(5 days) dose. In kind it is functional. Put shortly: as §1
For test [5], the system named is Acanthocheilonema viteae. The test is described as follows: anti-filarial Activity was measured against Acanthocheilonema viteae in jirds at 25 mg/kg/day(5 days) dose. In kind it is functional. In outline:
as §1

Test [6] relates to Brugia pahangi. The test is described as follows: anti-filarial Activity was measured against Brugia pahangi in jirds at 25 mg/kg/day(5 days) dose. In kind it is functional. Put shortly: as §1
In test [7] the test system is Brugia pahangi. The test is described as follows: anti-filarial Activity was measured against Brugia pahangi in jirds at 50 mg/kg/day(5 days) dose. It is filed as functional. In outline: as §1
The test system of test [8] is Acanthocheilonema viteae. In words: anti-filarial Activity was measured against Acanthocheilonema viteae in jirds at 50 mg/kg/day(5 days) dose. In kind it is functional. In outline: as §1
Test [9] has as its system Brugia pahangi. In words: anti-filarial Activity was measured against Brugia pahangi in jirds at 6.25 mg/kg/day(5 days) dose. It is filed as functional. Put shortly:
as §1

In test [10] the test system is Acanthocheilonema viteae. The test is described as follows: anti-filarial Activity was measured against Acanthocheilonema viteae in jirds at 6.25 mg/kg/day(5 days) dose. It is filed as functional. In outline: as §1
For test [11], the system named is Acanthocheilonema viteae. The test is described as follows: anti-filarial Activity was measured against Acanthocheilonema viteae in jirds at 200 mg/kg/day(5 days) dose. In kind it is functional. In outline:
as §1

In test [12] the test system is Brugia pahangi. In words: anti-filarial Activity was measured against Brugia pahangi in jirds at 200 mg/kg/day(5 days) dose. It is filed as functional. In outline: as §1
In test [13] the test system is Acanthocheilonema viteae. In words: anti-filarial Activity was measured against Acanthocheilonema viteae in jirds at 1.56 mg/kg/day(5 days) dose. It is filed as functional. Put shortly: as §1
The test system of test [14] is Brugia pahangi. The test is described as follows: anti-filarial Activity was measured against Brugia pahangi in jirds at 1.56 mg/kg/day(5 days) dose. It is filed as functional. In outline:
as §1

In test [15] the test system is Brugia pahangi. In words: anti-filarial Activity was measured against Brugia pahangi in jirds at 100 mg/kg/day(5 days) dose;toxic. It is filed as functional, organism-based. Put shortly:
as §1

Test [16] has as its system Brugia pahangi. In words: anti-filarial Activity was measured against Brugia pahangi in jirds at 75 mg/kg/day(5 days) dose. It is filed as functional. Put shortly:
as §1

Test [17] concerns Acanthocheilonema viteae. The test is described as follows: anti-filarial Activity was measured against Acanthocheilonema viteae in jirds at 75 mg/kg/day(5 days) dose. It is filed as functional. Put shortly:
as §1

SMILES strings stand for the structures.

For the compound `C/C(=N\NC(S)=Nc1ccccc1N)c1ccccn1.Cl.Cl`, the Suppression in test [1] was 100%; in test [2] it was 29%; in [3] it was 36%; in [4], 100%; in test [5], 100%; in test [6], 100%. Besides, the Suppression in [7] and in test [8] was 100% each time.

Consider `C/C(=N\N=C(/S)N1CCN(c2ccc(Cl)cc2)CC1)c1ccccn1`, for which the Suppression in test [1] is listed as 14%; in test [4], 85%; in [6] it was 6%.

With `C/C(=N\NC(=S)Nc1ccccc1)c1ccccn1`, the Suppression in [5] was found to be 44%; in test [6], 17%; in test [7], 97%; in [8], 25%.

Take `C/C(=N\N=C(/S)N1CCCCCCCC1)c1ccccn1`: the Suppression was 16% in [7] and 74% in [8].

For the compound `C/C(=N\N=C(/S)Nc1cccc(N)n1)c1ccccn1`, the Suppression in test [1] was determined as 55%; in test [4], 14%; in test [7], 5%; in [8], 14%.

For the compound `C/C(=N\N=C(/S)N1CCCCC1)c1ccccn1`, the Suppression in [2] amounted to 65%; in test [9], 18%; in [10], 25%; in test [3], 14%.

Regarding `C/C(=N\N=C(/S)Nc1cccc(N)c1)c1ccccn1`, the Suppression in test [1] amounted to 17%; in test [4] it was 43%.

In the case of `C/C(=N\N=C(/S)NCCN)c1ccccn1`, the Suppression in test [2] was -3%; in test [3], -40%; in [5], 72%; in test [6], 26%.

`C/C(=N\N=C(/S)Nc1ccccc1N)c1ccccc1`: the Suppression in [1] worked out at 15%; in [11], 19%; in test [4], 9%; in test [5], 15%; in [6], 6%; in [12] it was 71%.

With `C/C(=N\N=C(/S)Nc1ccc(N)cc1)c1ccccn1`, the Suppression in test [1] was determined as 39%; in [11], 25%; in test [4], 34%; in test [5], 9%; in [6], 5%; in test [12], 60%.

Turning to `C/C(=N\NC(=S)N1CCN(c2ccccn2)CC1)c1ccccn1`, the Suppression in test [9] is on record as -5%; in [13], 40%; in [10] it was 100%.

With `C/C(=N\N=C(/S)Nc1c(N)c2ccccc2c2ccccc12)c1ccccn1`, the Suppression came out at 33% in [1], 23% in test [4], 5% in test [7] and 23% in [8].

With `C/C(=N\N=C(/S)Nc1cc2ccccc2cc1N)c1ccccn1`, the values for the Suppression in [1], in test [4] and in test [8] were 49%, 37% and 4%, respectively.

`C/C(=N\NC(N)=S)c1ccccn1`: the Suppression in test [2] is 53%; in test [13] it was 60%; in test [3] it was 42%; in [14], 41%; in test [15] it was “Toxic”.

Turning to `C/C(=N\NC(=S)N1CCCC1)c1ccccn1`, the Suppression in test [2] amounted to 86%; in test [3], 31%; in [14], 46%.

Consider `C/C(=N\N=C(/S)Nc1ccc(C)cc1N)c1ccccn1`, for which the Suppression in test [1] is given as 100%; in [16] it was 100%; in test [17], 72%; in [4], 72%; in [5], 44%; in test [6] it was 29%. Besides, the Suppression in test [7] came out at 100%; in [8], 75%.
